Results from ChEMBL document CHEMBL4689842, “EUbOPEN Chemogenomics Library wave 1” (2021).
Several values for one entry are separate records, joined by “and”; a condition that tells them apart may be missing. Equal entries are not always repeated.

System: Fibroblast
Test: Multiplex assay against human fibroblast
Format: toxicity, cell-based
How it was run: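 Cells were classed with CellPathfinder machine-learning gating, first as Hoechst high-intensity objects or normal cells, then (normal cells) as healthy, pyknosed or fragmented nuclei, and finally (pyknosed cells) as mitotic or apoptotic. Staining of live cells at seeding used Hoechst33342, BioTracker Green Microtubule Cytoskeleton Dye, MitoTracker Red and Annexin V Alexa Fluor 680, with imaging on a CQ1 microscope at 37°C and 5% CO2 after compound addition. Tubulin, mitochondrial-mass and membrane-permeability phenotypes are per cents of healthy-nucleus cells.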

[1] = 12 h, 1 µM, compound concentration 1 uM, replicate 1
[2] = 12 h, 1 µM, compound concentration 1 uM, replicate 2
[3] = 12 h, 10 µM, compound concentration 10 uM, replicate 1
[4] = 12 h, 10 µM, compound concentration 10 uM, replicate 2
[5] = 24 h, 1 µM, compound concentration 1 uM, replicate 1
[6] = 24 h, 1 µM, compound concentration 1 uM, replicate 2
[7] = 24 h, 10 µM, compound concentration 10 uM, replicate 1
[8] = 24 h, 10 µM, compound concentration 10 uM, replicate 2
[9] = 48 h, 1 µM, compound concentration 1 uM, replicate 1
[10] = 48 h, 1 µM, compound concentration 1 uM, replicate 2
[11] = 48 h, 10 µM, compound concentration 10 uM, replicate 1
[12] = 48 h, 10 µM, compound concentration 10 uM, replicate 2

## CC1=C(C(=O)Nc2cc3cn[nH]c3cc2F)C(c2ccc(C(F)(F)F)cc2)CC(=O)N1 (configuration not stated)
[1]
  Population Apoptotic (%): 78%
  Population Fragmented Nuclei (%): 29%
  Population Healthy Nuclei (%): 41%
  Population Hoechst High Intensity Objects (%): 12%
  Population Membrane Permeable-Phenotype (%): 20%
  Population Mitochondria Different-Phenotype (%): 6%
  Population Mitotic Cells (%): 21%
  Population Normal (%): 87%
  Population Pyknosed Nuclei (%): 29%
  Population Tubulin-Different-Phenotype (%): 31%
  Total Cell Count: 124
[2]
  Population Apoptotic (%): 50%
  Population Fragmented Nuclei (%): 2%
  Population Healthy Nuclei (%): 93%
  Population Hoechst High Intensity Objects (%): 10%
  Population Membrane Permeable-Phenotype (%): 4%
  Population Mitochondria Different-Phenotype (%): 9%
  Population Mitotic Cells (%): 50%
  Population Normal (%): 89%
  Population Pyknosed Nuclei (%): 4%
  Population Tubulin-Different-Phenotype (%): 14%
  Total Cell Count: 76
[3]
  Population Apoptotic (%): 55%
  Population Fragmented Nuclei (%): 25%
  Population Healthy Nuclei (%): 46%
  Population Hoechst High Intensity Objects (%): 9%
  Population Membrane Permeable-Phenotype (%): 24%
  Population Mitochondria Different-Phenotype (%): 11%
  Population Mitotic Cells (%): 44%
  Population Normal (%): 90%
  Population Pyknosed Nuclei (%): 27%
  Population Tubulin-Different-Phenotype (%): 50%
  Total Cell Count: 144
[4]
  Population Apoptotic (%): 50%
  Population Fragmented Nuclei (%): 21%
  Population Healthy Nuclei (%): 70%
  Population Membrane Permeable-Phenotype (%): 5%
  Population Mitochondria Different-Phenotype (%): 12%
  Population Mitotic Cells (%): 50%
  Population Pyknosed Nuclei (%): 7%
  Population Tubulin-Different-Phenotype (%): 25%
  Total Cell Count: 97
[5]
  Population Apoptotic (%): 54%
  Population Fragmented Nuclei (%): 20%
  Population Healthy Nuclei (%): 56%
  Population Hoechst High Intensity Objects (%): 18%
  Population Membrane Permeable-Phenotype (%): 35%
  Population Mitochondria Different-Phenotype (%): 1%
  Population Mitotic Cells (%): 45%
  Population Normal (%): 81%
  Population Pyknosed Nuclei (%): 23%
  Population Tubulin-Different-Phenotype (%): 25%
  Total Cell Count: 127
[6]
  Population Apoptotic (%): 42%
  Population Fragmented Nuclei (%): 7%
  Population Healthy Nuclei (%): 86%
  Population Hoechst High Intensity Objects (%): 4%
  Population Membrane Permeable-Phenotype (%): 10%
  Population Mitochondria Different-Phenotype (%): 13%
  Population Mitotic Cells (%): 57%
  Population Normal (%): 95%
  Population Pyknosed Nuclei (%): 6%
  Population Tubulin-Different-Phenotype (%): 16%
  Total Cell Count: 93
[7]
  Population Apoptotic (%): 40%
  Population Fragmented Nuclei (%): 25%
  Population Healthy Nuclei (%): 54%
  Population Hoechst High Intensity Objects (%): 9%
  Population Membrane Permeable-Phenotype (%): 22%
  Population Mitochondria Different-Phenotype (%): 8%
  Population Mitotic Cells (%): 59%
  Population Normal (%): 90%
  Population Pyknosed Nuclei (%): 19%
  Population Tubulin-Different-Phenotype (%): 40%
  Total Cell Count: 125
[8]
  Population Apoptotic (%): 75%
  Population Fragmented Nuclei (%): 23%
  Population Healthy Nuclei (%): 68%
  Population Hoechst High Intensity Objects (%): 6%
  Population Membrane Permeable-Phenotype (%): 4%
  Population Mitochondria Different-Phenotype (%): 14%
  Population Mitotic Cells (%): 25%
  Population Normal (%): 93%
  Population Pyknosed Nuclei (%): 8%
  Population Tubulin-Different-Phenotype (%): 29%
  Total Cell Count: 119
[9]
  Population Apoptotic (%): 66%
  Population Fragmented Nuclei (%): 33%
  Population Healthy Nuclei (%): 48%
  Population Hoechst High Intensity Objects (%): 11%
  Population Membrane Permeable-Phenotype (%): 19%
  Population Mitochondria Different-Phenotype (%): 5%
  Population Mitotic Cells (%): 33%
  Population Normal (%): 88%
  Population Pyknosed Nuclei (%): 18%
  Population Tubulin-Different-Phenotype (%): 14%
  Total Cell Count: 131
[10]
  Population Apoptotic (%): 33%
  Population Fragmented Nuclei (%): 31%
  Population Healthy Nuclei (%): 65%
  Population Hoechst High Intensity Objects (%): 22%
  Population Membrane Permeable-Phenotype (%): 6%
  Population Mitochondria Different-Phenotype (%): 0%
  Population Mitotic Cells (%): 66%
  Population Normal (%): 77%
  Population Pyknosed Nuclei (%): 3%
  Population Tubulin-Different-Phenotype (%): 23%
  Total Cell Count: 127
[11]
  Population Apoptotic (%): 46%
  Population Fragmented Nuclei (%): 33%
  Population Healthy Nuclei (%): 54%
  Population Hoechst High Intensity Objects (%): 11%
  Population Membrane Permeable-Phenotype (%): 26%
  Population Mitochondria Different-Phenotype (%): 4%
  Population Mitotic Cells (%): 53%
  Population Normal (%): 88%
  Population Pyknosed Nuclei (%): 11%
  Population Tubulin-Different-Phenotype (%): 23%
  Total Cell Count: 130
[12]
  Population Apoptotic (%): 62%
  Population Fragmented Nuclei (%): 26%
  Population Healthy Nuclei (%): 65%
  Population Membrane Permeable-Phenotype (%): 7%
  Population Mitochondria Different-Phenotype (%): 1%
  Population Mitotic Cells (%): 37%
  Population Pyknosed Nuclei (%): 8%
  Population Tubulin-Different-Phenotype (%): 22%
  Total Cell Count: 109

## Cc1cc(C)c(-n2ccn3nc(-c4cccnc4)cc23)cc1NC(=O)c1cc(C#N)cc(S(F)(F)(F)(F)F)c1 [BAY-826]
[1]
  Population Apoptotic (%): 67% and 71%
  Population Fragmented Nuclei (%): 37% and 21%
  Population Healthy Nuclei (%): 48% and 63%
  Population Hoechst High Intensity Objects (%): 11% and 19%
  Population Mitochondria Different-Phenotype (%): 3% and 8%
  Population Mitotic Cells (%): 32% and 28%
  Population Normal (%): 88% and 80%
  Population Pyknosed Nuclei (%): 14% and 15%
  Total Cell Count: 241 and 313
[2]
  Population Apoptotic (%): 50% and 91%
  Population Fragmented Nuclei (%): 55% and 58%
  Population Healthy Nuclei (%): 37% and 19%
  Population Hoechst High Intensity Objects (%): 23% and 34%
  Population Membrane Permeable-Phenotype (%): 20% and 36%
  Population Normal (%): 76% and 65%
  Population Pyknosed Nuclei (%): 7% and 21%
  Population Tubulin-Different-Phenotype (%): 30% and 54%
  Total Cell Count: 71 and 85
[5]
  Population Apoptotic (%): 52% and 37%
  Population Fragmented Nuclei (%): 23% and 21%
  Population Healthy Nuclei (%): 54% and 63%
  Population Hoechst High Intensity Objects (%): 12% and 18%
  Population Mitochondria Different-Phenotype (%): 8% and 4%
  Population Mitotic Cells (%): 47% and 62%
  Population Normal (%): 87% and 81%
  Population Pyknosed Nuclei (%): 21% and 14%
  Total Cell Count: 231 and 326
[6]
  Population Fragmented Nuclei (%): 54% and 59%
  Population Healthy Nuclei (%): 35% and 19%
  Population Hoechst High Intensity Objects (%): 36% and 28%
  Population Normal (%): 64% and 71%
  Population Pyknosed Nuclei (%): 10% and 20%
  Population Tubulin-Different-Phenotype (%): 29% and 58%
  Total Cell Count: 75 and 87
